The source of these data is ChEMBL document CHEMBL1144847, “Novel uracil-based 2-aminoanilide and 2-aminoanilide-like derivatives: histone deacetylase inhibition and in-cell activities” (Bioorg Med Chem Lett, 2008).

pIC50: −log10 of the molar value. Activity calls are given as the source filed them. The calls are words filed in the database; no cut-off is given here.

Assay [1] deals with U-937. The assay can be described thus: Induction of histone H4 hyperacetylation in human U937 cells at 5 uM. Type of assay: functional, cell-based.
Assay [2] deals with U-937. The assay can be described thus: Induction of histone H3 hyperacetylation in human U937 cells at 5 uM. Type of assay: functional, cell-based. In a few lines:
(§1)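 U937 cells exposed at 5 µM for 24 h; acetylation of histone H3 and α-tubulin assessed as markers of class I HDAC and HDAC6 inhibition, respectively.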

Assay [3] has as its system U-937. The assay can be described thus: Induction of alpha tubulin hyperacetylation in human U937 cells at 5 uM. Type of assay: functional, cell-based. Put shortly:
as §1

The subject of assay [4] is U-937. The assay can be described thus: Induction of granulocytic differentiation in human U937 cells assessed as CD11c expression at 5 uM after 30 hrs. Type of assay: functional. Put shortly:
(§2)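 U937 cells stimulated 30 h at 5 µM; granulocytic differentiation measured as CD11c expression, reported as percent CD11c-positive/PI-negative cells; SAHA and MS-275 at 5 µM as references.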

Assay [5] concerns U-937. The assay can be described thus: Induction of histone H4 hyperacetylation in human U937 cells. It counts as functional, cell-based.
The test system of assay [6] is U-937. The assay can be described thus: Induction of alpha tubulin hyperacetylation in human U937 cells. Type of assay: functional, cell-based. In a few lines: as §1
Assay [7] concerns U-937. The assay can be described thus: Induction of apoptosis in human U937 cells. Type of assay: functional, cell-based. In a few lines: (§3)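 U937 cells exposed at 5 µM for 30 h; apoptosis quantified by Annexin V/propidium iodide double staining, expressed as percent apoptotic cells; SAHA and MS-275 at 5 µM as references.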
Assay [8] relates to U-937. The assay can be described thus: Induction of granulocytic differentiation in human U937 cells. It counts as functional, cell-based. In a few lines:
as §2

In assay [9] the test system is U-937. The assay can be described thus: Induction of apoptosis in human U937 cells at 5 uM after 30 hrs. Type of assay: functional. In a few lines: as §3
The subject of assay [10] is U-937. The assay can be described thus: Induction of p21 expression in human U937 cells at 5 uM after 24 hrs. Type of assay: functional, cell-based. In a few lines: (§4)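 U937 cells exposed at 5 µM for 24 h; induction of p21WAF1/CIP1 assessed alongside histone H3 and α-tubulin acetylation.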
Assay [11] relates to U-937. The assay can be described thus: Induction of p21 expression in human U937 cells. Type of assay: functional, cell-based. In a few lines: as §4
Another assay deals with Histone deacetylase 1 (Homo sapiens, UniProt Q13547). The assay can be described thus: Inhibition of human HDAC1 in U937 cells by immunoprecipitation assay. It counts as cell-based, U-937.
The target of the next assay is Histone deacetylase 4 (Homo sapiens, UniProt P56524). The assay can be described thus: Inhibition of human HDAC4 in U937 cells by immunoprecipitation assay. Type of assay: cell-based, U-937.
Assay [12] deals with U-937. The assay can be described thus: Cell cycle arrest in human U937 cells assessed as accumulation at G2 phase at 5 uM after 30 hrs. It counts as functional, cell-based. In a few lines: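 U937 human leukemia cells exposed to compound at 5 µM for 30 h; cell-cycle distribution analysed, arrest read as accumulation in S or G2 phase; SAHA and MS-275 at 5 µM as reference drugs.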

Chain of Histone deacetylase 4 (P56524 whole entry): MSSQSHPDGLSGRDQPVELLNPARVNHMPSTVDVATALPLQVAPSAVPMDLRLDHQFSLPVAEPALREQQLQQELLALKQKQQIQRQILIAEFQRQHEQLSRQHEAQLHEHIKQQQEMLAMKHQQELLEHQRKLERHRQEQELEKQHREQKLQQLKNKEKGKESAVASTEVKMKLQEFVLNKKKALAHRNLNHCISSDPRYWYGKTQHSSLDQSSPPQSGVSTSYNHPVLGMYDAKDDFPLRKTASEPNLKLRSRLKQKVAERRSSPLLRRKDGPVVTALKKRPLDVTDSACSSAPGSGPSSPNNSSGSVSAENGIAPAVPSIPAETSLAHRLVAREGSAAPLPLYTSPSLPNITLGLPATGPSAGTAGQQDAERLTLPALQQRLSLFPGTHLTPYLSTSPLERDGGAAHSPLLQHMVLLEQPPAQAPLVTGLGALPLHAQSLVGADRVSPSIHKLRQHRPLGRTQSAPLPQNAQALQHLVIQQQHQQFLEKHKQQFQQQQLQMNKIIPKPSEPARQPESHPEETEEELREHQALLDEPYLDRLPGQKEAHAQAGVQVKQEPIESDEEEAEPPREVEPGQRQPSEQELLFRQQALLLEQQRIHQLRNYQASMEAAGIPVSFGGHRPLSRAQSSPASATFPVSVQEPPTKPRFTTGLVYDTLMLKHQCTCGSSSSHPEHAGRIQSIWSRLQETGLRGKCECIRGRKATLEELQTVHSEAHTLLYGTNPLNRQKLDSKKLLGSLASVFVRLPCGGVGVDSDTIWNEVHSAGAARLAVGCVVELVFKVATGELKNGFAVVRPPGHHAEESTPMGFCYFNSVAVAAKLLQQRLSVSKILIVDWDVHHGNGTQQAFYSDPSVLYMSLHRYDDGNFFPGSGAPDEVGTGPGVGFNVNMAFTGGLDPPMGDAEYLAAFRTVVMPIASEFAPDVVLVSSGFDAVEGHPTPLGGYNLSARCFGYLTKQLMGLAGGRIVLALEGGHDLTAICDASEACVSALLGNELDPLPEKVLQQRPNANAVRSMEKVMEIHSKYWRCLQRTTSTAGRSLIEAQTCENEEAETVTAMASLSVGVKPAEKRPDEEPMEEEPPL
Chain of Histone deacetylase 1 (Q13547 whole entry): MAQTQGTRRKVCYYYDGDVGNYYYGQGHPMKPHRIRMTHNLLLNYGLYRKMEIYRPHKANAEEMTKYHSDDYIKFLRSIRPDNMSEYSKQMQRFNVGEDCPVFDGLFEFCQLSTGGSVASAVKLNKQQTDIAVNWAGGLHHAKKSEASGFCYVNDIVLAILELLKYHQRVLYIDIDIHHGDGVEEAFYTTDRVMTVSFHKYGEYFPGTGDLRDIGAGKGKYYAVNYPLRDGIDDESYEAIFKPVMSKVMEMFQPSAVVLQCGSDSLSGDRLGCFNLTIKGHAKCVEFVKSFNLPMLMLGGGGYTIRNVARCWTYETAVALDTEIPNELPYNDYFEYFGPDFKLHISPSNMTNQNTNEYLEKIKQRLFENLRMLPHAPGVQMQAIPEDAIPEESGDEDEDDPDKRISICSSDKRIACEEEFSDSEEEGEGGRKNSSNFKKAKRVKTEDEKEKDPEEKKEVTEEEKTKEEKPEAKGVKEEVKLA

For the compound `Nc1ccccc1NC(=O)CCCCCC(=O)Nc1ccccc1`, the result in the assay on U-937 [1] and in the assay with U-937 [2] was Active. The outcome with U-937 [3] was inactive. Moreover, the Activity in the assay with U-937 [4] came to 18.3%.
In the case of `Nc1ccccc1NC(=O)c1ccc(CNC(=O)OCc2cccnc2)cc1` [ENTINOSTAT], the outcome in the assay on U-937 [5] and with U-937 [8] was Active. Moreover, the result in the assay with U-937 [6] and in the assay on U-937 [7] was inactive. Also, the Activity was determined as 30.8% in the assay on U-937 [4] and 3.5% with U-937 [9].
As to `Nc1ccccc1NC(=O)CCCCCc1nc(-c2ccc(-c3ccccc3)cc2)cc(=O)[nH]1`, the Activity in the assay with U-937 [4] turned out to be 45.9%. Further, the outcome in the assay with U-937 [10] was Active.
Consider `Nc1ccccc1NC(=O)CCCCSc1nc(-c2ccccc2)cc(=O)[nH]1`, for which, in the assay on U-937 [10], the result was Active.
Turning to `Nc1cccc2cccc(NC(=O)CCCCSc3nc(-c4ccccc4)cc(=O)[nH]3)c12`, the Activity in the assay with U-937 [4] came out at 30.3%. Besides, the outcome in the assay with U-937 [10] was Active.
As to `O=C(CCCCCCC(=O)Nc1ccccc1)NO` [VORINOSTAT], the outcome in the assay with U-937 [5], in the assay on U-937 [6], with U-937 [11], with U-937 [7] and in the assay with U-937 [8] was Active. The Activity in the assay on U-937 [4] was determined as 21.5%; in the assay with U-937 [9], 16.8%.
Regarding `Nc1ccccc1NC(=O)CCCCCc1nc(-c2ccccc2)cc(=O)[nH]1`, the result in the assay with U-937 [10] was Active. In addition, in the assay on U-937 [9], the Activity is reported as 4.8%.
Broadly, the pIC50 is the IC50 on a negative log10 scale, so that one unit is a factor of ten. The low end stands for a high IC50, the high end for a low IC50. Consider `Nc1ccccc1NC(=O)c1ccc(CSc2nc(-c3ccccc3)cc(=O)[nH]2)cc1`, for which the pIC50 against Histone deacetylase 1 is 6.70; against Histone deacetylase 4, 3.90. Moreover, in the assay on U-937 [4], the Activity turned out to be 47.6%. The result with U-937 [10] and in the assay on U-937 [12] was Active.
On to `Nc1cccc2cccc(NC(=O)CCCCCc3nc(-c4ccc(-c5ccccc5)cc4)cc(=O)[nH]3)c12`, for which the Activity in the assay on U-937 [4] was 67.6%.
Take `O=C(CCCCCC(=O)Nc1ccccc1O)Nc1ccccc1`: the Activity in the assay on U-937 [4] amounted to 36.6%.
